Test results taken from ChEMBL document CHEMBL4334504 (J Med Chem, 2019).
In brackets after ≈: the same amount, converted by molar mass.

Key:
HRT-18 cell line = experiment: Cytotoxicity against human HRT18 cells at > 256 uM measured after 2 hrs by MTS assay; format: cell-based; settings: hrt-18, 2 h
[1] = Stability of compound in simulated intestinal fluid assessed as parent compound remaining at pH 6 measured after 4 hrs by HPLC analysis; format: ADME; settings: read-out: Stability
How it was run: (§1)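 200 µL of a 50 µg/mL methanol stock mixed with 800 µL SGF (pH 1.6) or SIF (pH 6.0), stirred at 37 °C. Sampled at 4 and 8 h for isocratic HPLC (acetonitrile/water 50:50, 1.0 mL/min, 254 nm). Percent remaining calculated as AUC after incubation / AUC before incubation.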

Clostridioides difficile [2] = experiment: Antibacterial activity against Clostridium difficile VPI 10463 ATCC 43255 assessed as bacterial growth inhibition incubated for 48 hrs under anaerobic condition by CLSI protocol based assay; format: functional; settings: ATCC 43255 VPI 10463, 48 h
How it was run: (§2)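 Broth microdilution following CLSI guidance. Strains pre-grown anaerobically on BHIS agar (BHI plus yeast extract, vitamin K1, hemin) at 37 °C for 48 h. ~10^5 CFU/mL in BHIS broth added to serial compound dilutions. Incubated anaerobically at 37 °C for 48 h. MIC is the lowest concentration showing visible growth inhibition.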

Vero = experiment: Cytotoxicity against African green monkey Vero cells at > 256 uM measured after 2 hrs by MTS assay; format: cell-based; settings: chlorocebus sabaeus
[3] = Effect on growth of Lactobacillus crispatus JV-V01 HM 103 measured after 48 hrs in 5% CO2 by CLSI method; settings: lactobacillus crispatus jv-v01, 48 h
[4] = Effect on growth of Lactobacillus gasseri EX336960VC03 HM 400 measured after 48 hrs in 5% CO2 by CLSI method; settings: lactobacillus gasseri ex336960vc03, 48 h
Escherichia coli = experiment: Effect on growth of Escherichia coli ATCC 25922 assessed as bacterial growth inhibition measured after 16 to 18 hrs by CLSI method; format: organism-based; settings: in vivo
How it was run: (§3)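 CLSI microdilution. Colonies from TSA (16-20 h, 37 °C) suspended in PBS to 0.5 McFarland, then diluted in TSB to ~10^5 CFU/mL. Incubated with serial compound dilutions for 16-20 h at 37 °C. MIC is the lowest concentration inhibiting growth.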

[5] = Stability of compound in simulated gastric fluid assessed as parent compound remaining at pH 1.6 measured after 4 hrs by HPLC analysis; format: ADME; settings: read-out: Stability; how it was run: as §1
[6] = system: Lacticaseibacillus paracasei; experiment: Effect on growth of Lactobacillus casei ATCC 334 measured after 48 hrs in 5% CO2 by CLSI method
[7] = Stability of compound in simulated gastric fluid assessed as parent compound remaining at pH 1.6 measured after 8 hrs by HPLC analysis; format: ADME; settings: read-out: Stability; how it was run: as §1
Clostridioides difficile [8] = experiment: Antibacterial activity against Clostridium difficile 4118 ATCC BAA 1870 assessed as bacterial growth inhibition incubated for 48 hrs under anaerobic condition by CLSI protocol-based assay; format: functional; settings: 4118 ATCC BAA 1870, 48 h; how it was run: as §2
Bifidobacterium bifidum = experiment: Effect on growth of Bifidobacterium bifidum 212A ATCC 11863 measured after 48 hrs in anerobic conditions by CLSI method; format: organism-based; settings: in vivo
Caco-2 = experiment: Cytotoxicity against human Caco2 cells at > 256 uM measured after 2 hrs by MTS assay; format: cell-based; settings: caco-2, 2 h
Enterobacter cloacae = experiment: Effect on growth of Enterobacter cloacae ATCC BAA 1143 assessed as bacterial growth inhibition measured after 16 to 18 hrs grown in tryptic soy medium by CLSI method; format: organism-based; settings: in vivo; how it was run: as §3
[9] = Stability of compound in simulated intestinal fluid assessed as parent compound remaining at pH 6 measured after 8 hrs by HPLC analysis; format: ADME; settings: read-out: Stability; how it was run: as §1
[10] = Aqueous solubility of compound in PBS buffer at 1 to 100 ug/ml at pH 7.3 to 7.5 measured after 24 hrs by HPLC analysis; format: physicochemical
How it was run: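 3 mg compound in 3 mL PBS (pH 7.3-7.5) shaken 24 h at 25 °C, then centrifuged. Supernatant mixed 1:1 with acetonitrile and analysed by HPLC (C18, 1 mL/min). Solubility calculated from a standard curve (1 mg/mL methanol stock) and the dilution factor.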

Clostridioides difficile [11] = experiment: Bactericidal activity against Clostridium difficile 4118 ATCC BAA 1870 incubated for 48 hrs followed by re-plating on BHIS agar plates and measured after 24 hrs; format: functional; settings: read-out: MBC99.9
Clostridioides difficile [12] = experiment: Ratio of MBC99.9 to MIC for Clostridium difficile 4118 ATCC BAA 1870; format: functional
Clostridioides difficile [13] = experiment: Bactericidal activity against Clostridium difficile 4118 ATCC BAA 1870 assessed as reduction in bacterial colony forming units at 8 fold MIC preincubated followed by re-plating on BHIS agar plate and measured after 6 hrs under anaerobic condition by time-kill assay relative to control; format: functional; design: scale not given: the % may be the effect or the level left

Row | Molecule | Activity (HRT-18 cell line) | remaining at 4 h [1] | MIC (Clostridioides difficile [2]) | Activity (Vero) | MIC [3] | MIC [4] | MIC (Escherichia coli) | remaining at 4 h [5] | MIC [6] | remaining at 8 h [7] | MIC (Clostridioides difficile [8]) | MIC (Bifidobacterium bifidum) | Activity (Caco-2) | MIC (Enterobacter cloacae) | remaining at 8 h [9] | solubility at 24 h [10] | MBC (Clostridioides difficile [11]) | Ratio (Clostridioides difficile [12]) | Activity (Clostridioides difficile [13])
1 | Cc1nc2c([N+](=O)[O-])csc2c(=O)n1Cc1ccc([N+](=O)[O-])cc1 | Non-Toxic | > 95% | 12 µM (≈ 4.16 µg/mL) | Non-Toxic | > 739 µM | > 739 µM | > 739 µM | > 95% | > 739 µM | > 95% | 6 µM (≈ 2.08 µg/mL) | > 739 µM | Non-Toxic | > 739 µM | 90% | 12.7 µg/mL (≈ 36.8 µM) | – | – | –
2 | O=c1[nH]c(/C=C/c2ccc(Cl)cc2)nc2c([N+](=O)[O-])csc12 | Non-Toxic | – | 6 µM (≈ 2 µg/mL) | Non-Toxic | > 767 µM | > 767 µM | > 767 µM | – | > 767 µM | – | 6 µM (≈ 2 µg/mL) | > 767 µM | Non-Toxic | > 767 µM | – | – | – | – | –
3 | Cc1nc2c([N+](=O)[O-])coc2c(=O)[nH]1 | – | – | 41 µM (≈ 8 µg/mL) | – | > 700 µM | > 700 µM | > 700 µM | – | > 700 µM | – | 41 µM (≈ 8 µg/mL) | > 700 µM | – | > 700 µM | – | – | – | – | –
4 | Cc1nc2c([N+](=O)[O-])csc2c(=O)n1CCCc1ccccc1 | Non-Toxic | < 10% | 12 µM (≈ 3.95 µg/mL) | Non-Toxic | > 777 µM | > 777 µM | > 777 µM | 45% | > 777 µM | < 10% | 12 µM (≈ 3.95 µg/mL) | > 777 µM | Non-Toxic | > 777 µM | < 10% | 10.8 µg/mL (≈ 32.7 µM) | – | – | –
5 | Cc1nc2c([N+](=O)[O-])csc2c(=O)n1Cc1ccccc1 | Non-Toxic | – | 56 µM (≈ 16.9 µg/mL) | Non-Toxic | > 425 µM | > 425 µM | > 850 µM | – | > 425 µM | – | 7 µM (≈ 2.11 µg/mL) | > 425 µM | Non-Toxic | > 850 µM | – | – | – | – | –
6 | O=c1[nH]cnc2ccc([N+](=O)[O-])cc12 | – | – | 335 µM (≈ 64 µg/mL) | – | > 700 µM | > 700 µM | > 700 µM | – | > 700 µM | – | 335 µM (≈ 64 µg/mL) | > 700 µM | – | > 700 µM | – | – | – | – | –
7 | Cc1nc2c([N+](=O)[O-])cccc2c(=O)[nH]1 | – | – | 156 µM (≈ 32 µg/mL) | – | > 700 µM | > 700 µM | > 700 µM | – | > 700 µM | – | 312 µM (≈ 64 µg/mL) | > 700 µM | – | > 700 µM | – | – | – | – | –
8 | Cc1nc2c([N+](=O)[O-])scc2c(=O)[nH]1 | – | – | 38 µM (≈ 8.03 µg/mL) | – | > 700 µM | > 700 µM | > 700 µM | – | > 700 µM | – | 38 µM (≈ 8.03 µg/mL) | > 700 µM | – | > 700 µM | – | – | – | – | –
9 | CN[C@H](CC(C)C)C(=O)N[C@H]1C(=O)N[C@@H](CC(N)=O)C(=O)N[C@H]2C(=O)N[C@H]3C(=O)N[C@H](C(=O)N[C@H](C(=O)O)c4cc(O)cc(O)c4-c4cc3ccc4O)[C@H](O)c3ccc(c(Cl)c3)Oc3cc2cc(c3O[C@@H]2O[C@H](CO)[C@@H](O)[C@H](O)[C@H]2O[C@H]2C[C@](C)(N)[C@H](O)[C@H](C)O2)Oc2ccc(cc2Cl)[C@H]1O [VANCOMYCIN] | – | – | 0.3 µM (≈ 0.435 µg/mL) | – | <= 1 uM | <= 1 uM | – | – | – | – | 0.7 µM (≈ 1.01 µg/mL) | – | – | – | – | – | – | – | –
10 | O=c1[nH]c(/C=C/c2ccc(F)cc2)nc2c([N+](=O)[O-])csc12 | Non-Toxic | 60% | 6 µM (≈ 1.9 µg/mL) | Non-Toxic | > 807 µM | > 807 µM | > 807 µM | 50% | > 807 µM | 48% | 3 µM (≈ 0.952 µg/mL) | > 807 µM | Non-Toxic | > 807 µM | 51% | 14.8 µg/mL (≈ 46.6 µM) | 6 µM (≈ 1.9 µg/mL) | 2 | 100%
11 | GENTAMICIN | – | – | – | – | – | – | 8 µM | – | – | – | – | – | – | <= 1 uM | – | – | – | – | –
12 | Cc1ncc([N+](=O)[O-])n1CCO [METRONIDAZOLE] | – | – | 1.5 µM (≈ 0.257 µg/mL) | – | > 1496 µM | > 1496 µM | – | – | 47 µM (≈ 8.04 µg/mL) | – | 0.7 µM (≈ 0.12 µg/mL) | > 1496 µM | – | – | – | – | – | – | –
